SKN-1 inh = C. elegans SKN-1 inhibition; C. elegans VP596 Pgst-4::GFP/RFP ratio, acrylamide-induced, 24 h; inhibition, % at 21.8 µM; 360,000 compounds, 0.49% hits;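 active = interference check ratio from 0.5 to 1.5 plus GFP to RFP signal ratio inhibition reaching or exceeding a fixed threshold, cut at about 30% in these data, passing the limit was not always enough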
Rin1-Abl PPI inh = blocks binding of human Rin1 to Abl | inhibition, % at 7.35 µM | P00519+Q13671 | AID 588664 | 360,000 compounds, 0.4% hits | TR-FRET Rin1/Abl binding, biochemical; in the data active = inhibition above about 5%, passing the limit was not always enough
T cell modulator = modulates CD8 T cell binding to vesicles; 2C CD8+ T cell-vesicle binding, flow cytometry; hits give low values; response (vesicle binding), % at 7 µM; 330,000 compounds, 0.068% hits; AID 2052;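 active = response, share of CD8 T cells binding vesicles, and their 90th percentile fluorescence all below set limits, cut at about 80% in these data, passing the limit was not always enough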;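 also: values below 100% mean blocked vesicle binding to the CD8+ T cells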
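System: murine 2C transgenic CD8+ T lymphocytes; also added: QL9-loaded Drosophila micro-vesicles; times: binding 1.5 h at 37 °C; measured by: flow cytometry, PE anti-B7-1 (FL2) versus Alexa647 anti-CD8 (FL8), PFA-fixed; control set: Peptide-free naked vesicles (low) and QL9 vesicles with 0.7% DMSO vehicle (high)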
Myeloid diff MLP = myeloid differentiation induction; ER-HoxA9 myeloid progenitors, lysozyme-GFP differentiation, flow cytometry; calls only at 10 µM; 360,000 compounds, 1% hits;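 active = normalized GFP-positive differentiation at or above the plate's own cutoff, the solvent-only control mean plus 3 SD; inconclusive = no clear call, values can overlap the other calls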;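 also: cells exposed to compound for four days before flow analysis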
GRK2 inh = inhibitors of human GRK2 displacing RNA aptamer. bead flow cytometry, FAM-aptamer displacement from GRK2. inhibition of aptamer binding, % at 10 µM. 330,000 compounds, 0.59% hits. AID 488847;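 active = inhibition of aptamer binding above 40%, roughly 3 SD of noise, on plates passing a quality check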;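 also: median bead fluorescence of bound FAM aptamer so fluorescent compounds give negative values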
Target sequence (P25098 whole entry, looked up): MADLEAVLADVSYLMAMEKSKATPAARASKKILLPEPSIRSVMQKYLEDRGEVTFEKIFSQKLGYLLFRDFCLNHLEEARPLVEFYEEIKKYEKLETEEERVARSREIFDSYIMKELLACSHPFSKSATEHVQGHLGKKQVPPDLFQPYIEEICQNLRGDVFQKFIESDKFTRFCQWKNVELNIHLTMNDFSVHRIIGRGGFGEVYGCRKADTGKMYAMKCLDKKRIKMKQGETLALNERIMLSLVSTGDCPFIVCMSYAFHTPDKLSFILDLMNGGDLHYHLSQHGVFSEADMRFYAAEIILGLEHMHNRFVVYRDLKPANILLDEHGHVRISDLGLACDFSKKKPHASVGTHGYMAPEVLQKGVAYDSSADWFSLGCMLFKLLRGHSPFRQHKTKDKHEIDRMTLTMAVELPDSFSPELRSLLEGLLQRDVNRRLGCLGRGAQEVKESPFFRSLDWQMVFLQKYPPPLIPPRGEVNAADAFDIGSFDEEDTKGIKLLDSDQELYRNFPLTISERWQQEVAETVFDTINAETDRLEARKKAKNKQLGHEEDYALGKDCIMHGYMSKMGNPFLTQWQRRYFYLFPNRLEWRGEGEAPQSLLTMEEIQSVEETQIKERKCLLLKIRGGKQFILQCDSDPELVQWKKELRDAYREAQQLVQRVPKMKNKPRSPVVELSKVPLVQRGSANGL
Rce1 inh = blocks yeast Ras-converting enzyme; yeast membranes, quenched prenylated peptide cleavage fluorescence; calls only; 290,000 compounds, 0.27% hits; AID 2563;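 active = fall in fluorescence gain of 50% or more versus controls, with final raw signal at or below 3038400; inconclusive = same 50% fall but final raw signal above 3038400; inactive = fall in fluorescence gain under 50%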;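 also: plate controls were neutral control wells for no effect and wells lacking membranes for full effect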
GRK2 inh confirm = confirmation of human GRK2 inhibitors displacing RNA aptamer; shares compounds with GRK2 inh; bead-bound GRK2, FAM-aptamer displacement, flow cytometry; aptamer displacement, % at 10 µM; 2,000 compounds, 4% hits;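 active = aptamer displacement above 40%, near three times the noise of non-fluorescent compounds, on plates passing quality checks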;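 also: negative values mostly reflect intrinsic compound fluorescence rather than true enhancement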
FAM quench CP1 = quenches fluorescent RNA aptamer, GRK2 hit artifact; shares compounds with GRK2 inh; 2,000 tested, under 10 active; fluorescence response (% of DMSO), % at 10 µM; Carboxyfluorescein RNA aptamer on beads, flow cytometry quenching; hits give low values;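 active = compounds that quench the bead-bound fluorescent RNA probe, cutting fluorescence to under half of the solvent control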;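 also: counterscreen run without GRK2 so only probe quenching by compound is measured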
GRK2 CP2 = confirmation of human GRK2 inhibitors binding RNA aptamer site; AID 504782; bead-bound GRK2, FAM-aptamer displacement, flow cytometry; shares compounds with GRK2 inh; inhibition of aptamer binding, % at 10 µM; 360 tested, under 10 active;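 active = inhibition of aptamer binding above 40%, about triple the noise seen with nonglowing compounds, on plates passing quality control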;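 also: negative values mostly come from compounds that fluoresce themselves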
FAM quench SP = aptamer fluorescence quenching in GRK2 counter-screen; shares compounds with GRK2 inh; carboxyfluorescein RNA aptamer beads, flow cytometry quenching; hits give low values; fluorescence response vs DMSO, % at 10 µM; 360 tested, under 10 active; AID 588494;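 active = response vs DMSO under 50%, meaning signal dropped by over half, treated as fluorescence quencher; inconclusive = no clear call, values can overlap the other calls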;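 also: labelled aptamer on streptavidin beads without GRK2 as a quench counter-screen; 100% = bead fluorescence of DMSO wells and lower means quenching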
* = called active by the depositor; i = inactive; ? = inconclusive; . = no result given. An excerpt weighted towards active compounds, which were near 2.6% of everything screened.

SMILES | SKN-1 inh | Rin1-Abl PPI inh | T cell modulator | Myeloid diff MLP | GRK2 inh | Rce1 inh | GRK2 inh confirm | FAM quench CP1 | others
NNC(=O)c1sc2cc(C(F)(F)F)cnc2c1-c1cccnc1 | -3.7 | 2.4 | 143.9 | i | 41.0* | . | 2.2 | 112.4
COc1ccc(C2c3c(ncn(Cc4ccco4)c3=N)Oc3ccc4ccccc4c32)cc1 (centres undefined) | 22.9 | -4.0 | 302.0 | i | 0.0 | i | . | .
COC(=O)[C@]12CCCCC=C1N(CCC1=CCCCC1)C(=O)[C@H](CC(=O)NCc1ccccc1)C2 | -7.1 | . | . | i | . | . | . | .
C/C(=N\NC(=O)c1ccc(OC2OCCOC2Oc2ccc(C(=O)N/N=C(\C)c3ccncc3)cc2)cc1)c1ccncc1 (centres undefined) | 16.0 | 3.6 | i | i | 50.0* | i | 36.9 | 98.9
Fc1cccc(Nc2ncnc3sc4c(c23)CCC4)c1 | 7.0 | -1.2 | 273.1 | i | 94.0* | i | . | . | GRK2 CP2=-13.3;FAM quench SP=101.0
COC(=O)c1ccccc1Nc1ccccc1 | -5.6 | 1.0 | 159.7 | i | 54.0* | . | -2.7 | 97.0
OC(c1cccc(Cl)c1)c1nc(-c2ccoc2)cs1 (centres undefined) | -6.6 | -1.0 | . | i | . | . | . | .
Cc1ccnc(NC(=O)CCS(=O)(=O)c2ccccc2)c1 | -4.2 | -3.4 | 327.2 | i | 14.0 | . | 8.1 | 97.3
Cc1ccc(CNC(=O)CN2C(=O)NC(C)(c3cccc(Br)c3)C2=O)cc1 (centres undefined) | 10.2 | -1.2 | 109.3 | i | 56.0* | i | 1.3 | 97.0
CCOc1ccc(Cl)cc1CSc1n[nH]c(CC)n1 | 24.8 | 0.3 | 405.3 | i | 61.0* | i | -14.0 | 100.6
Cc1cc(C)nc(SCNC(=O)c2ccccc2)n1 | 20.2 | 2.6 | 655.9 | i | 48.0* | i | -2.0 | 99.3
CCCCCCOC(=O)C(C#N)c1nc2ccccc2nc1N1CCOCC1 (centres undefined) | -3.7 | -1.7 | i | i | 1.0 | i | . | .
CC(C)NC(=O)C1(C)CSCC(=O)N1CC(F)(F)F (centres undefined) | -6.5 | . | . | i | . | . | . | .
Cc1ccc(O)c(C(=O)c2cnc3c(c2)CN(CCC(C)C)C(=O)N3)c1 | 10.0 | -3.5 | 183.4 | i | 43.0* | i | -2.1 | 97.5
CC(C)(C)NC(=O)C(c1cccs1)N(Cc1ccc(F)cc1)C(=O)c1csnn1 (centres undefined) | 1.6 | -2.1 | 682.4 | i | 3.0 | i | . | .
COc1ccccc1NC(=O)Nc1ccc(NC(=O)c2ccccc2O)cc1 | -7.6 | 3.0 | 268.0 | i | 92.0* | i | 3.6 | 101.3
COCCN(C(=O)c1cc2c(s1)CCC2)c1c(N)n(CC(C)C)c(=O)[nH]c1=O | 14.9 | 6.0 | 516.0 | i | 43.0* | . | 17.0 | 98.7
O=C(c1ccc(=O)oc1)N1CCOCC1 | 9.3 | -2.6 | 266.6 | . | 87.0* | i | 35.2 | 110.4
OC(CCCN1CCC(O)(c2ccc(Cl)cc2)CC1)c1ccc(F)cc1 (centres undefined) | 0.0 | 1.1 | 151.3 | i | 0.0 | i | . | .
Cc1cc2cc(CNC(=O)Nc3cccc(Cl)c3)ccc2n1C | 54.9 | -0.6 | 312.3 | i | 44.0* | i | -10.9 | 99.2
O=C(Nc1nccs1)c1ccc[nH]c1=O | -4.0 | -0.1 | 567.7 | i | 2.0 | i | . | .
O=C1C2CC=CCC2C(=O)N1Cc1ccccc1Cl (centres undefined) | 7.2 | -0.6 | 142.1 | i | 42.0* | i | . | . | GRK2 CP2=19.0;FAM quench SP=112.0
COc1cccc(CC2(CO)CCCN(Cc3[nH]c4ccc(C)cc4c3C)C2)c1 (centres undefined) | 3.7 | 1.2 | 189.0 | i | 40.0 | i | -9.6 | 91.7

Source: PubChem (several laboratories)
